Data as given in BindingDB's records for doi:10.1016/j.bmcl.2007.08.013 (Schering-Plough Research Institute, 2007).

Experiments:
[1] = target: T1, Amyloid-beta precursor protein (Homo sapiens, UniProt P05067); test: Inhibition of gamma-secretase assessed as reduction of cell A-beta-40 level
[2] = target: T1, Amyloid-beta precursor protein; test: Inhibition of gamma-secretase assessed as reduction of membrane A-beta-40 level
Method in brief: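 Membrane-based γ-secretase assay with Aβ40 as read-out; IC50 in nM, reported as means of two experiments.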

T1 sequence (P05067 whole entry): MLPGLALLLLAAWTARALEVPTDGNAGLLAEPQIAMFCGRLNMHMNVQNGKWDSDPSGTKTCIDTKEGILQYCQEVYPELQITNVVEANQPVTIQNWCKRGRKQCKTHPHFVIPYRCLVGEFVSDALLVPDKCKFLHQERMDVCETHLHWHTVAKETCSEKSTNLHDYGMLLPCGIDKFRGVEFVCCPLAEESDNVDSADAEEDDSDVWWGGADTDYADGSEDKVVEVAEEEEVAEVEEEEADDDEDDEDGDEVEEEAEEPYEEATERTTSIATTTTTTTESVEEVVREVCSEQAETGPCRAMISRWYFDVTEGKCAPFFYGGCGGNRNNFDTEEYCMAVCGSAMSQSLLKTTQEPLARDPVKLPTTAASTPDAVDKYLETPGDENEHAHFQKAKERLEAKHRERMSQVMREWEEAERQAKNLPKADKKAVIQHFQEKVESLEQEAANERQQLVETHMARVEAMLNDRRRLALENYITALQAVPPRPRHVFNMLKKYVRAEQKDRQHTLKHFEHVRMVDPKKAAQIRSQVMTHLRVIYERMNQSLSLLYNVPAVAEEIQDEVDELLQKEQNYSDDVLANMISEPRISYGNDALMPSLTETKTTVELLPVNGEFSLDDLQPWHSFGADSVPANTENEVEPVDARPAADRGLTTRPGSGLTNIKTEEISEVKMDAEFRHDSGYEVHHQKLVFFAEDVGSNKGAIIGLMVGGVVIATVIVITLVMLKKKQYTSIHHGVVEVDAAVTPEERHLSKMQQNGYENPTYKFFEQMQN

Structure (SMILES)	IC50 [1]	IC50 [2]
CC[C@@H]1CCC[C@H](C2(OC(=O)N3CCN(C(C)(C)CO)CC3)CC2)N1S(=O)(=O)c1ccc(F)cc1 [1-((2R,6R)-6-ethyl-1-(4-fluorophenylsulfonyl)piperidin-2-yl)cyclopropyl 4-(1-hydroxy-2-methylpropan-2-yl)piperazine-1-carboxylate]	25 nM	10 nM
CC[C@@H]1CCC[C@H](C2(OC(=O)N3CCN(CCO)[C@@H](C)C3)CC2)N1S(=O)(=O)c1ccc(Cl)cc1 [(S)-1-((2R,6R)-1-(4-chlorophenylsulfonyl)-6-ethylpiperidin-2-yl)cyclopropyl 4-(2-hydroxyethyl)-3-methylpiperazine-1-carboxylate]	10 nM	13 nM

Further compounds by falling IC50 [2], results first:

IC50 [1]	IC50 [2]	Structure (SMILES)
144 nM	29 nM	CC[C@@H]1CCC[C@H](C2(OC(=O)N3CCC(N4CCCCC4)CC3)CC2)N1S(=O)(=O)c1cc(F)cc(F)c1 [1-((2R,6R)-1-(3,5-difluorophenylsulfonyl)-6-ethylpiperidin-2-yl)cyclopropyl 4-(piperidin-1-yl)piperidine-1-carboxylate]
20 nM	9 nM	CC[C@@H]1CCC[C@H](C2(OC(=O)N3CCC(CCO)(OC)CC3)CC2)N1S(=O)(=O)c1ccc(Cl)cc1 [1-((2R,6R)-1-(4-chlorophenylsulfonyl)-6-ethylpiperidin-2-yl)cyclopropyl 4-(2-hydroxyethyl)-4-methoxypiperidine-1-carboxylate]
–	0.3 nM	O=C(OC1([C@H]2CCC[C@@H](c3cc(F)cc(F)c3)N2S(=O)(=O)c2ccc(Cl)cc2)CC1)N1CCC(N2CCCCC2)CC1 [1-((2R,6S)-1-(4-chlorophenylsulfonyl)-6-(3,5-difluorophenyl)piperidin-2-yl)cyclopropyl 4-(piperidin-1-yl)piperidine-1-carboxylate]
